How the values were obtained:
HEp-2 [1] = assay: In vitro antiviral activity against vaccinia(VV) virus was determined in human laryngeal epithelioma (HEp-2,H)expressed as virus rating. Toxic level (320 ug/mL); assay type: functional
Outline: (§1)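 Cell monolayers (18 h) infected with 320 TCID50 of virus. Compound was added within 15–30 min at half-log dilutions from 1000 to 1 μg/mL. After 72 h at 37 °C in 5% CO2, CPE was scored 0–4 by microscopy. VR = sum of (virus control − treated) scores, halved at partially toxic levels, divided by 10 × test cups per drug level.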

Vero [2] = assay: In vitro antiviral activity against parainfluenza type 3(para 3) virus was determined in african green monkey kidney (vero,V) expressed as virus rating. Toxic level(>1000 ug/mL); assay type: functional, Chlorocebus sabaeus; outline: as §1
Vero [3] = assay: In vitro antiviral activity against vaccinia(VV) virus was determined in african green monkey kidney (vero,V) expressed as virus rating. Toxic level(>1000 ug/mL); assay type: functional, Chlorocebus sabaeus; outline: as §1
HEp-2 [4] = assay: In vitro antiviral activity against herpes simplex type 1 (HSV-1) virus was determined in human laryngeal epithelioma (HEp-2,H)expressed as virus rating. Toxic level(320 ug/mL); assay type: functional; outline: as §1
Vero [5] = assay: In vitro antiviral activity against herpes simplex type 1 (HSV-1) virus was determined in african green monkey kidney (vero,V) expressed as virus rating. Toxic level(>1000 ug/mL); assay type: functional, Chlorocebus sabaeus; outline: as §1
HEp-2 [6] = assay: In vitro antiviral activity against parainfluenza type-3 (para 3) virus was determined in human laryngeal epithelioma (HEp-2,H)expressed as virus rating. Toxic level(320 ug/mL); assay type: functional; outline: as §1
Vero [7] = assay: In vitro antiviral activity against parainfluenza type 3(para 3) virus was determined in african green monkey kidney (vero,V) expressed as virus rating. Toxic level(320 ug/mL); assay type: functional, Chlorocebus sabaeus; outline: as §1
Vero [8] = assay: In vitro antiviral activity against vaccinia(VV) virus was determined in african green monkey kidney (vero,V) expressed as virus rating. Toxic level(320 ug/mL); assay type: functional, Chlorocebus sabaeus; outline: as §1
Vero [9] = assay: In vitro antiviral activity against herpes simplex type 1 (HSV-1) virus was determined in african green monkey kidney (vero,V) expressed as virus rating. Toxic level(320 ug/mL); assay type: functional, Chlorocebus sabaeus; outline: as §1
HEp-2 [10] = assay: In vitro antiviral activity against vaccinia(VV) virus was determined in human laryngeal epithelioma (HEp-2,H)expressed as virus rating. Toxic level(>1000 ug/mL); assay type: functional; outline: as §1
Vero [11] = assay: Percentage plaque reduction was determined against venezuelan equine encephalitis (VEE) virus in african green monkey kidney (vero,V) at a conc of 250-500 ug/mL. Toxic level(>1000 ug/mL); 10-30; assay type: functional, Chlorocebus sabaeus
HEp-2 [12] = assay: In vitro antiviral activity against parainfluenza type 3 (para 3) type 1 (HSV-1) virus was determined in human laryngeal epithelioma (HEp-2,H)expressed as virus rating. Toxic level(>1000 ug/mL); assay type: functional; outline: as §1
Vero [13] = assay: Percentage plaque reduction was determined against rift valley fever(RVF) virus in african green monkey kidney (vero,V) at a conc of 100-250 ug/mL. Toxic level(>1000 ug/mL); 31-60; assay type: functional, Chlorocebus sabaeus
Vero [14] = assay: Percentage plaque reduction was determined against pichinde(PICH) virus in african green monkey kidney (vero,V). Toxic level(>1000 ug/mL); 61-90; assay type: functional, Chlorocebus sabaeus
Outline: (§2)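 Infected Vero 24-well monolayers: virus adsorbed 1 h at 37 °C, then overlaid with agar holding dilutions of compound and incubated again at 37 °C with CO₂. Plaques were stained with crystal violet and counted. Inhibition was scored as % plaque reduction bands (10-30%, 31-60%, 61-90%), each tied to a drug concentration range.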

Vero [15] = assay: Percentage plaque reduction was determined against Sandfly fever (SF) virus in african green monkey kidney (vero,V) at a conc of 25-100 ug/mL. Toxic level(>1000 ug/mL); 61-90; assay type: functional, Chlorocebus sabaeus
HEp-2 [16] = assay: In vitro antiviral activity against herpes simplex type 1 (HSV-1) virus was determined in human laryngeal epithelioma (HEp-2,H)expressed as virus rating. Toxic level(>1000 ug/mL); assay type: functional; outline: as §1
Vero [17] = assay: Percentage plaque reduction was determined against yellow fever(YF) virus in african green monkey kidney (vero,V).Toxic level(>1000 ug/mL); 61-90; assay type: functional, Chlorocebus sabaeus
Vero [18] = assay: In vitro antiviral activity against vaccinia(VV) virus was determined in african green monkey kidney (vero,V) expressed as virus rating.; assay type: functional, Chlorocebus sabaeus; outline: as §1
Vero [19] = assay: In vitro antiviral activity against parainfluenza type 3(para 3) virus was determined in african green monkey kidney (vero,V) expressed as virus rating.; assay type: functional, Chlorocebus sabaeus; outline: as §1
Vero [20] = assay: Percentage plaque reduction was determined against rift valley fever(RVF) virus in african green monkey kidney (vero,V) at a conc of <25 ug/mL. Toxic level(>1000 ug/mL); assay type: functional, Chlorocebus sabaeus
Vero [21] = assay: Percentage plaque reduction was determined against venezuelan equine encephalitis (VEE) virus in african green monkey kidney (vero,V) at a conc of 100-250 ug/mL. Toxic level(>1000 ug/mL); assay type: functional, Chlorocebus sabaeus
Vero [22] = assay: 0 Percentage plaque reduction was determined against rift valley fever(RVF) virus in african green monkey kidney (vero,V) at a conc of 250-500 ug/mL. Toxic level(>1000 ug/mL); assay type: functional, Chlorocebus sabaeus
Vero [23] = assay: Percentage plaque reduction was determined against venezuelan equine encephalitis (VEE) virus in african green monkey kidney (vero,V) at a conc of 250-500 ug/mL. Toxic level(>1000 ug/mL); assay type: functional, Chlorocebus sabaeus
Vero [24] = assay: Percentage plaque reduction was determined against Sandfly fever (SF) virus in african green monkey kidney (vero,V) at a conc of 100-250 ug/mL. Toxic level(>1000 ug/mL); assay type: functional, Chlorocebus sabaeus
Vero [25] = assay: Percentage plaque reduction was determined against Sandfly fever (SF) virus in african green monkey kidney (vero,V) at a conc of <25 ug/mL. Toxic level(>1000 ug/mL); assay type: functional, Chlorocebus sabaeus; outline: as §2
Vero [26] = assay: Percentage plaque reduction was determined against Sandfly fever (SF) virus in african green monkey kidney (vero,V) at a conc of 25-100 ug/mL. Toxic level(>1000 ug/mL); assay type: functional, Chlorocebus sabaeus
Vero [27] = assay: Percentage plaque reduction was determined against venezuelan equine encephalitis (VEE) virus in african green monkey kidney (vero,V) at a conc of <25 ug/mL./Toxic level(>1000 ug/mL); assay type: functional, Chlorocebus sabaeus
Vero [28] = assay: Percentage plaque reduction was determined against yellow fever(YF) virus in african green monkey kidney Toxic level(>1000 ug/mL); assay type: functional, Chlorocebus sabaeus
Vero [29] = assay: Percentage plaque reduction was determined against Sandfly fever (SF) virus in african green monkey kidney (vero,V) at a conc of 250-500 ug/mL. Toxic level(>1000 ug/mL); assay type: functional, Chlorocebus sabaeus
Vero [30] = assay: Percentage plaque reduction was determined against rift valley fever(RVF) virus in african green monkey kidney (vero,V) at a conc of 100-250 ug/mL. Toxic level(>1000 ug/mL); assay type: functional, Chlorocebus sabaeus
Vero [31] = assay: Percentage plaque reduction was determined against venezuelan equine encephalitis (VEE) virus in african green monkey kidney (vero,V) at a conc of 25-100 ug/mL. Toxic level(>1000 ug/mL); assay type: functional, Chlorocebus sabaeus
Vero [32] = assay: Percentage plaque reduction was determined against rift valley fever(RVF) virus in african green monkey kidney (vero,V) at a conc of 25-100 ug/mL. Toxic level(>1000 ug/mL); assay type: functional, Chlorocebus sabaeus
Vero [33] = assay: Percentage plaque reduction was determined against pichinde(PICH) virus in african green monkey kidney (vero,V). Toxic level(>1000 ug/mL); 31-60; assay type: functional, Chlorocebus sabaeus; outline: as §2

`NC(=O)c1ncnc2c1ncn2C1O[C@H](CO)[C@@H](O)[C@H]1O` (some centres undefined) gave a Virus rating (HEp-2 [1]) of 1.1, a Virus rating (Vero [2]) of 0 and a Virus rating (Vero [3]) of 1.5. The Virus rating (HEp-2 [4]) was 0.6, the Virus rating (Vero [5]) was 0.6 and the Virus rating (HEp-2 [6]) was 1.4.

`CSc1ncnc2c1ncn2[C@@H]1O[C@H](CO)[C@@H](O)[C@H]1O` was tested, and the Virus rating (Vero [7]) was 2.2, the Virus rating (Vero [8]) was 2 and the Virus rating (Vero [9]) was 1.7.

With `NC(=O)c1ncn([C@@H]2O[C@H](CO)[C@@H](O)[C@H]2O)n1` [RIBAVIRIN] the Virus rating (HEp-2 [10]) was 1.7, the Plaque reduction (Vero [11]) was 10% and the Virus rating (Vero [2]) was 1.3. For the same compound, the Virus rating (HEp-2 [12]) was 1.7, the Plaque reduction (Vero [13]) was 31% and the Plaque reduction (Vero [14]) was 61%. For the same compound, the Virus rating (Vero [3]) was 1.2, the Virus rating (Vero [5]) was 0.6 and the Plaque reduction (Vero [15]) was 61%. The Virus rating (HEp-2 [16]) was 1.2 and the Plaque reduction (Vero [17]) was 61%.

Work on `OC[C@H]1O[C@@H](n2ccc3c(S)ncnc32)[C@H](O)[C@@H]1O` yielded a Virus rating (Vero [2]) of 1.1, a Virus rating (Vero [3]) of 0.5 and a Virus rating (Vero [5]) of 0.2.

In the case of `CSc1ncnc2c1cnn2C1O[C@H](CO)[C@@H](O)[C@H]1O` (some centres undefined), the Virus rating (Vero [18]) is reported as 0.2, the Virus rating (Vero [5]) is reported as 0.2 and the Virus rating (Vero [19]) is reported as 1.

Work on `O=C1N=CN=C2C1C=NN2C1O[C@H](CO)[C@@H](O)[C@H]1O` (some centres undefined) yielded a Plaque reduction (Vero [20]) of 0%, a Plaque reduction (Vero [21]) of 0% and a Plaque reduction (Vero [22]) of 0%. It also gave a Plaque reduction (Vero [23]) of 0%, a Plaque reduction (Vero [24]) of 0% and a Plaque reduction (Vero [25]) of 0%. The Plaque reduction (Vero [26]) was 0%, the Plaque reduction (Vero [27]) was 0% and the Plaque reduction (Vero [28]) was 0%. The Plaque reduction (Vero [29]) was 0%, the Plaque reduction (Vero [30]) was 0% and the Virus rating (Vero [5]) was 0. It also gave a Plaque reduction (Vero [31]) of 0%, a Plaque reduction (Vero [32]) of 0% and a Plaque reduction (Vero [33]) of 31%.

`OC[C@H]1O[C@@H](c2n[nH]c3c(Cl)ncnc23)[C@H](O)[C@@H]1O` showed a Virus rating (Vero [7]) of 1.3, a Virus rating (Vero [8]) of 1 and a Virus rating (Vero [9]) of 0.
